Measured values gathered from unrelated publications.
Lines come from different studies, so protocols differ.
Effect on: cell growth or viability

| SMILES | cell line | test | setting | endpoint | result |
| --- | --- | --- | --- | --- | --- |
| O=C(N[C@@H](Cc1ccccc1)C(=O)c1cn(-c2ccccc2)nn1)[C@H](Cc1ccccc1)NC(=O)N1CCOCC1 (single isomer, unassigned) | MRC-5 SV2 | – | – | CC50 | > 64 µM |
| CC(=O)OC1c2c(ccc3ccc(=O)oc23)OC(C)(C)C1OC(=O)C(C)(O)C(C)O (stereo not drawn) | WI-38 | WST-1 | – | IC50 | 89.6 µM |
| COC(=O)c1c(C)ncn1CC(c1cn(C)c2ccccc12)c1cn(C)c2ccccc12 | HaCaT | MTS | 24 h | CC50 | > 20 µM |
| O=c1oc2c(O)c(O)cc3c(=O)oc4c(O)c(O)cc1c4c23 | CEM-GFP | MTT | 48 h | CC50 | > 250 µg/mL |
| C[Si](C)(C)c1cc(C(=O)[C@H](Cc2ccccc2)NC(=O)[C@H](Cc2ccccc2)NC(=O)N2CCOCC2)no1 (single isomer, unassigned) | MRC-5 SV2 | – | – | CC50 | > 64 µM |
| CCc1ncn(CC(c2c[nH]c3ccc(C)cc23)c2c[nH]c3ccc(C)cc23)c1C(=O)OC | HaCaT | MTS | 24 h | CC50 | > 20 µM |
| COc1cccc2c1C(=O)c1c(O)c3c(c(O)c1C2=O)C[C@@](O)(C(=O)CO)C[C@@H]3O[C@H]1C[C@H](N)[C@H](O)[C@H](C)O1 | WI-38 | MTT | 3.125 µM, 24 h | viability | 64.9% |
| O=C(/C=C/c1ccc(O)c(O)c1)O[C@@H]1C[C@](O)(C(=O)O)C[C@@H](O)[C@H]1O | WI-38 | WST-1 | 48 h | IC50 | 91.2 µM |
| O=C1CCCCC1=C1Sc2nc3ccc(S(=O)(=O)N4CCCC4)cc3nc2S1 | WI-38 | MTT | 50 µM, 24 h | viability | 61.3% |
| CC(=O)O[C@@H]1c2c(ccc3ccc(=O)oc23)OC(C)(C)[C@@H]1OC(=O)C1(C)OC1C (stereo partly drawn) | WI-38 | WST-1 | – | IC50 | 99.6 µM |
| O=C(N[C@@H](Cc1ccccc1)C(=O)c1cc(-c2ccccc2)no1)[C@H](Cc1ccccc1)NC(=O)N1CCOCC1 (mixture of isomers) | MRC-5 SV2 | – | – | CC50 | > 64 µM |
| COC(=O)c1c(C)ncn1CC(c1c[nH]c2cc(Br)ccc12)c1c[nH]c2cc(Br)ccc12 | HaCaT | MTS | 24 h | CC50 | > 20 µM |
| CC1(C)CC[C@]2(C)CC[C@]3(C)C(=CC[C@@H]4[C@@]5(C)CC[C@H](O)C(C)(C)[C@@H]5CC[C@]43C)[C@@H]2C1 | WI-38 | WST-1 | 48 h | IC50 | 103 µM |
| N=C(N)c1ccc(OCCCCCOc2ccc(C(=N)N)cc2)cc1 | HaCaT | MTS | 24 h | CC50 | > 20 µM |
| O=Cc1ccc(CO)o1 | WI-38 | WST-1 | 48 h | IC50 | 78.3 µM |
| O=C(N[C@@H](Cc1ccccc1)C(=O)c1noc(-c2ccccc2)n1)[C@H](Cc1ccccc1)NC(=O)N1CCOCC1 | MRC-5 SV2 | – | – | CC50 | > 64 µM |
| N#CC(C(=O)Nc1cccc(C(F)(F)F)c1)=C1Sc2nc3ccc(S(=O)(=O)N4CCCC4)cc3nc2S1 | WI-38 | MTT | 25 µM, 24 h | viability | 67.5% |
| O=C(N[C@@H](Cc1ccccc1)C(=O)c1cc(-c2ccccc2)on1)[C@H](Cc1ccccc1)NC(=O)N1CCOCC1 (single isomer, unassigned) | MRC-5 SV2 | – | – | CC50 | > 64 µM |
| CCOC(=O)C(C(C)=O)=C1Sc2nc3ccc(S(=O)(=O)N4CCCC4)cc3nc2S1 | WI-38 | MTT | 50 µM, 24 h | viability | 48.2% |
| O=c1c(O)c(-c2ccc(O)c(O)c2)oc2cc(O)cc(O)c12 | WI-38 | WST-1 | 48 h | IC50 | 87.6 µM |
| O=C(N[C@@H](Cc1ccccc1)C(=O)c1c[nH]nn1)[C@H](Cc1ccccc1)NC(=O)N1CCOCC1 | MRC-5 SV2 | – | – | CC50 | > 64 µM |
